# HSV augment – enhancers of HSV replication in host cells, fold increase, host cell viability; HSV replication augmentation in cells; maximum fold increase; 220,000 tested, 0.005% active; in the data active means maximum fold increase above about 1.5; inconclusive means no clear call, values can overlap the other calls; tested in PC3 cells
# Autophagy HCS – autophagy modulators in MEF cells, primary screen, imaging, high-content, MEF GFP-LC3 | calls only at 10 µM (by protocol) | MEF GFP-LC3 puncta imaging; test concentration mostly 10 µM | 190,000 tested, 0.98% active;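 active means percentage of spot-positive cells more than 3 SD above its plate mean, without a fluorescence outlier flag or 80% toxicity; inconclusive means no clear call, values can overlap the other calls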;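 further: spot-positive cell cutoff set from DMSO-treated cells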
# Furin inh – human furin inhibitors, primary screen, biochemical, fluorescence intensity | P09958 | purified furin, fluorogenic substrate cleavage | inhibition, % at 20 µM or 30 µM | 220,000 tested, 0.061% active; in the data active means inhibition above about 25%
# Target sequence (P09958 108-714 limits assumed): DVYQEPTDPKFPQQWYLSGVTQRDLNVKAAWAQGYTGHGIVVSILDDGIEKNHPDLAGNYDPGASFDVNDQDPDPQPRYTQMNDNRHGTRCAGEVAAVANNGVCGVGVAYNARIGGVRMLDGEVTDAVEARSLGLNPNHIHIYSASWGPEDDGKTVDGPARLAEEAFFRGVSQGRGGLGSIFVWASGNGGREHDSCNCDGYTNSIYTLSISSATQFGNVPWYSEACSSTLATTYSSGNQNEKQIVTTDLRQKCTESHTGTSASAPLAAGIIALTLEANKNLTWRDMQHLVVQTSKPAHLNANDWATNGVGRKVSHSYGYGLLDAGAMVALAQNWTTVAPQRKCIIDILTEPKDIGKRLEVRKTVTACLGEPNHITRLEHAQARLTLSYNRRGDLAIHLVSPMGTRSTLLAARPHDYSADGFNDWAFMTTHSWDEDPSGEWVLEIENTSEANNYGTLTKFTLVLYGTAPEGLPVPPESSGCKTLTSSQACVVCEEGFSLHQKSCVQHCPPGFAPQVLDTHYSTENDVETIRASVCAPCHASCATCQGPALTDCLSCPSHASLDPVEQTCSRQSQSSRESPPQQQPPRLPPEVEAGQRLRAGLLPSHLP
# Ins promoter up – insulin promoter activators in MIN6 cells, imaging, high-content screening, mouse beta cells; MIN6 insulin promoter-GFP reporter; active compounds read high; z-score at 5 µM; 190,000 tested, 0.3% active; AID 1625, 2009;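 active means z-score above 3 at 5 µM with at least 500 cells counted in the well; inconclusive means wells under 500 cells, flagged as cytotoxic or low count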
# Dynein cargo inh – inhibitors of GR-EGFP nuclear translocation, primary screen, dynein cargo transport inhibitor project, imaging, high-content, 3617.4 mouse cells; 220,000 tested, 0.47% active; test concentration mostly 20 µM; stimulated with dexamethasone, 1 µM; active compounds read low; z-score, hits read low; AID 1381, 2008;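 active means plate z-score of nuclear minus cytoplasmic receptor signal below a set negative limit, without overly bright fluorescence or cell loss, cut at about -3.5 in these data, passing the limit was not always enough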;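 further: z-score of nuclear minus cytoplasmic ring GR-EGFP intensity difference per well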
#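 Buffer or medium: tetracycline-free induction medium containing charcoal-stripped FBS / Reagent: dexamethasone agonist, 1.0 µM final, for 30 min / Technique: automated 10x imaging of fixed Hoechst-stained cells / Times: induction 48 h, compound 1 h, agonist 30 min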
# INS promoter inh – inhibitors of insulin promoter-driven GFP, primary screen, imaging, TRM-6 cells (human fetal islet line), eGFP reporter, cell count; reporter expression induced with tamoxifen; inhibition, % at 2 µM; 130,000 tested, 0.9% active; AID 1273, 2008;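 active means inhibition above the mean plus 3 SD, with well images judged a real hit on visual review, cut at about 60% in these data, passing the limit was not always enough; inconclusive means inhibition over the cutoff but images rejected on review; inactive means inhibition not above the cutoff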
# Numbers without * were called inactive; i = inactive; u = inconclusive; x = not tested or not shown; + = active, no number. The list is not random: actives were taken first. Their share in the collection is about 2%.
SMILES,HSV augment,Autophagy HCS,Furin inh,Ins promoter up,Dynein cargo inh,INS promoter inh
CC(=O)Nc1ccc(N=Nc2c(C)[nH]n(C(N)=S)c2=O)cc1,x,i,-2,-0.38,-1,-93
Cc1cccc(NC(=O)CCN2C(=O)c3ccccc3C2=O)n1,i,+,-6,x,0.37,0
CC(=O)c1cc2c(cc1NC(=O)C1CCC1)OCO2,i,i,-29,-0.2,0.94,x
CCCc1nn(CCc2ccccn2)c(N)c1CC,i,i,-2,x,-1,69*
O=C(CSc1nnc(-c2ccccc2O)o1)Oc1ccc(OCc2ccccc2)cc1,i,+,-28,x,0.94,x
COC(=O)CON1C(=O)c2ccccc2C1=O,i,i,-13,-0.09,-0.31,-60
CC(=O)c1nc(N2C(=O)CC(Cc3cc(C)cc(C)c3)C2=O)sc1C (stereo not given),i,+,-8,-0.25,0.15,-32
CCn1c(S(=O)(=O)O)nc2ccccc21,i,x,-10,0.34,-0.01,x
CCCNC(=O)N1CCC(C(=O)c2ccc(F)cc2)CC1,i,i,-20,-0.44,-0.75,26
CN(Cc1cn(-c2ccccc2)nc1-c1ccc2c(c1)OCO2)Cc1nccn1C,i,+,-26,-0.62,-0.31,x
C=CCNC(=S)Nc1c(N)n(C)c(=O)n(C)c1=O,i,x,-26,-1.2,0.21,x
CCNc1nc(Cl)nc(NCCOc2ccc(C)cc2)n1,i,i,-13,-0.52,-0.27,0
COc1ccc(NC(=O)/C=N/O)cc1,i,i,-31,0.25,-0.49,x
CCCN1C(=O)/C(=C\C=C2\N(CC)c3ccccc3C2(C)C)SC1=S,u,+,-22,x,-1.9,x
O=C(COC(=O)c1ccc(NS(=O)(=O)c2ccc3c(c2)OCCO3)cc1)NC1CC1,i,i,-10,0.09,0.84,92*
CC(C)CC(=O)NC(=S)Nc1ccc(S(=O)(=O)Nc2nccs2)cc1,i,+,-4,-0.08,-0.25,-12
CC[N+]1(C)CC2CCC(C)(C1)C2(C)C (stereo not given),i,i,-10,x,1.1,50
COc1cccc(N=c2oc3ccc(OC)cc3cc2-c2nc3ccccc3[nH]2)c1,i,i,-6,-0.58,1.3,50
CCOC(=O)c1c(C)[nH]c(C(=O)OCC(=O)Nc2cc(C)c(Cl)cc2OC)c1C,i,+,-11,-0.48,-0.29,x
CN1CCN(c2ccccc2NC(=O)c2ccc(OCc3ccccc3)cc2)CC1,i,i,-15,-0.57,-0.36,-37
C=CCc1cccc(CNc2c(C)n(C)n(-c3ccccc3)c2=O)c1O,i,i,3,0.29,0.78,76*
COc1ccc(-n2nnnc2-c2ccccc2)cc1,i,+,-28,-2.4,0.079,-45
CCOC(=O)c1c(N2CCCCC2)c2ccccc2[nH]c1=O,i,i,-18,0.26,0.25,66*
Cc1ccc(NC(=S)N(CCCN2CCCC2)Cc2cccn2Cc2ccc(Cl)cc2)cc1C,i,i,-10,0.17,-1.2,-64
COc1ccccc1C(c1nnnn1CCc1ccccc1)N1CCN(c2ccccc2)CC1 (stereo not given),i,i,-26,-0.77,0.062,x
SMILES,HSV augment,Autophagy HCS,Furin inh,Ins promoter up,Dynein cargo inh,INS promoter inh
Cc1cc2nnc(SCC(=O)NCc3cccs3)n2c(N)n1,i,i,-30,0.91,0.36,-19
CSc1c(C#N)c(N)nc2sc(C(=O)c3ccc(Cl)c(Cl)c3)c(N)c12,i,x,-19,x,-2.9,x
Cc1ccc(C(=O)N2CCCC2)cc1S(=O)(=O)Nc1cccc(C)c1C,i,i,-21,0.22,-0.044,-29
CCN(CC)CCNC(=O)CSc1c2c(nc3cc(Cl)ccc13)CCCC2,i,i,-17,-2.2,-3.9*,21
N#Cc1c(NC(=O)CCn2cnc3ccccc3c2=O)oc(-c2ccccc2)c1-c1ccccc1,i,i,28*,x,0.0014,75*
CCN(CC)c1ccc(/C=N/N=C(N)N)c(O)c1,i,+,-19,1.2,1.9,x
COc1cc(C)nc(N2CCCC(C(=O)Nc3ccccc3Br)C2)n1 (stereo not given),i,i,-12,0.49,0.4,x
Cc1nn(CC#N)c(=O)n1-c1ccc(C(C)C)cc1,i,i,-27,0.59,0.91,x
Cc1cc(C(=O)N=Nc2c(O)n(C(C)C)c3ccccc23)n[nH]1,i,i,-3,-1.4,-0.24,-28
CCOc1ccc(-c2nnn(CC(=O)NCc3ccco3)n2)cc1OCC,i,i,-16,0.5,-0.58,-33
Cn1nc([N+](=O)[O-])nc1Sc1nnc(-c2ccccc2)o1,i,i,-16,u,-3.7*,31
COc1cccc(N(C(=O)c2ccco2)C(C(=O)NC2CCCC2)c2cccnc2)c1 (stereo not given),i,i,-21,0.9,0.47,x
CCN1/C(=C/c2ccc3cccc(C)c3[n+]2CC)Sc2ccccc21,x,+,-16,x,-2.2,-233
COC(=O)c1ccc(S(=O)(=O)NCc2ccccn2)n1C,i,x,-27,-0.41,-0.45,x
O=C(O)c1cccnc1Sc1ccccc1,i,i,-2,-0.03,-0.73,-35
COc1ccccc1OCCN1CSC(=S)N(C)C1,i,i,-8,0.07,-1.2,19
Cn1c(CSCc2ccccc2)nnc1SCC(=O)Nc1nccs1,i,i,-18,0.12,-0.57,-24
CN(C)c1ccc(C(=O)NC2(N3CCC3=O)CCCC2)cc1,i,i,-14,0.72,1.5,13
COc1ccc(CCNc2cc(N3CCN(C(=O)c4ccccc4F)CC3)ccc2[N+](=O)[O-])cc1OC,x,+,-2,u,-0.49,50
COc1ccc(-c2csc3nc(-c4ccccc4OC)oc(=O)c23)cc1,i,i,-16,0.18,-1.3,x
CCOc1ccc(OCCSc2nc3ccccc3c(=O)[nH]2)cc1,i,i,-17,0.4,-0.18,-13
N/C(=N\OC(=O)/C=C/c1ccccc1)c1ccccn1,i,i,-19,0.59,0.29,x
COc1ccc(-c2[nH]ncc2/C=C(\C#N)C(=O)NC2CC2)cc1,i,i,-7,0.93,0.53,73*

# Assay outcomes from PubChem.
